According to ChEMBL document CHEMBL4007470, “Discovery of a 2'-fluoro-2'-C-methyl C-nucleotide HCV polymerase inhibitor and a phosphoramidate prodrug with favorable properties” (Bioorg Med Chem Lett, 2017):

What was measured:
[1] = Permeability of the compound from basolateral to apical side in human Caco2 cells at 10 uM; assay type: ADME, cell-based, Caco-2; details: caco-2, 10 µM, 10 µM
How it was run: (§1)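 Caco-2 permeability at 10 μM compound, measured in apical-to-basolateral and basolateral-to-apical directions.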

[2] = Half life in hamster intestinal S9 fractions at 2 uM by LC-MS/MS analysis; assay type: ADME, Intestine; details: cricetinae, s9, 2 µM; 2 µM
[3] = Permeability of the compound from apical to basolateral side in human Caco2 cells at 10 uM; assay type: ADME, cell-based, Caco-2; details: caco-2, 10 µM, 10 µM; how it was run: as §1
Rattus norvegicus [4] = species on record: Rattus norvegicus; assay: Toxicity in rat assessed as vacuolization in brain treated for 28 days by histopathology; details: in vivo, 672 h
Liver = assay: Hepatic extraction in human liver S9 fractions at 2 uM by LC-MS/MS analysis; assay type: ADME; details: s9, 2 µM, 2 µM
How it was run: (§2)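 Compound at 2 μM incubated with S9 fractions at 37 °C for 90 min with NADPH and UDPGA. Quenched with aqueous acetonitrile/methanol containing internal standard and analysed by LC-MS/MS. Half-life from an exponential fit assuming first-order kinetics. Hepatic extraction predicted from half-life using the well-stirred model.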

Hepatitis C virus [5] = assay: Antiviral activity against HCV genotype 1b infected in human HuH7 cells by luciferase reporter gene assay; assay type: functional, cell-based, Hepacivirus hominis
How it was run: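 Luciferase-reporter genotype 1b subgenomic replicon in Huh-7 cells; EC50 is concentration giving 50% inhibition. Values are averages of at least three repeats.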

Rattus norvegicus [6] = assay: Toxicity in rat at 1000 mg/kg/day for 28 days; assay type: organism-based; details: in vivo, 672 h
Plasma = assay: Half life in human plasma at 2 uM by LC-MS/MS analysis; assay type: ADME, cell-free; details: 2 µM
How it was run: (§3)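 Compound at 2 μM incubated in plasma at 37 °C for up to 4 h. Aliquots quenched with 9 volumes of acetonitrile containing internal standard, then centrifuged. Supernatant analysed by LC-MS/MS.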

[7] = Half life in hamster plasma at 2 uM by LC-MS/MS analysis; assay type: ADME, cell-free; details: cricetinae, 2 µM; how it was run: as §3
Rhesus monkey = assay: Toxicity in monkey at 30 mg/kg/day for 28 days; assay type: organism-based, Macaca mulatta; details: in vivo, 672 h
Hepatitis C virus [8] = assay: Antiviral activity against HCV genotype 1a infected in human HuH7 cells by luciferase reporter gene assay; assay type: functional, cell-based, Hepacivirus hominis, subtype 1a
[9] = Hepatic extraction in hamster liver S9 fractions at 2 uM by LC-MS/MS analysis; assay type: ADME; details: cricetinae, s9, 2 µM; 2 µM; how it was run: as §2
Hepatitis C virus [10] = assay: Antiviral activity against HCV genotype 4a infected in human HuH7 cells by luciferase reporter gene assay; assay type: functional, cell-based, Hepacivirus hominis
[11] = Inhibition of human RNA polymerase-2
[12] = Activity at human mitochondrial RNA polymerase assessed as incorporation rate relative to ATP; assay type: ADME
[13] = test system: RNA-directed RNA polymerase (Hepacivirus hominis), O39930 [UNDEFINED MUTATION]; assay: Inhibition of HCV genotype 1b wild-type NS5B RNA dependent RNA polymerase S282T mutant relative to control; details: Hepatitis C virus subtype 1b
[14] = Inhibition of human DNA polymerase-gamma
[15] = Inhibition of human DNA polymerase-alpha
DNA polymerase beta = DNA polymerase beta (Homo sapiens, UniProt P06746); assay: Inhibition of human DNA polymerase-beta
[16] = Inhibition of HCV genotype 1b wild-type NS5B RNA dependent RNA polymerase; parameters: species or system Hepatitis C virus subtype 1b
[17] = Prodrug activation in human HuH7 cells infected with HCV genotype 1b assessed as ((2R,3R,4R,5S)-5-(4-aminopyrrolo[1,2-f][1,2,4]triazin-7-yl)-3,4-dihydroxy-4-methyltetrahydrofuran-2-yl)methyl tetrahydrogen triphosphate formation per million cells at 10 uM after 24 hrs by LC-MS/MS analysis; assay type: cell-based; details: huh-7, 24 h
How it was run: (§4)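 Huh-7 replicon cells grown in DMEM with 10% heat-inactivated FBS, penicillin-streptomycin and G418, plated to confluency (0.88×10^6 cells/well). Prodrug at 10 μM given as continuous incubation, sampled at 2, 6 and 24 h. Cells washed with ice-cold saline and extracted into 70% methanol overnight. Triphosphate quantified by LC-MS/MS (LLOQ 0.137 pmol/million cells). Duplicate wells, single experiment.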

Huh-7 = assay: Cytotoxicity against human HuH7 cells; assay type: cell-based
[18] = Prodrug activation in human HuH7 cells infected with HCV genotype 1b assessed as((2R,3R,4R,5S)-5-(4-aminopyrrolo[1,2-f][1,2,4]triazin-7-yl)-3,4-dihydroxy-4-methyltetrahydrofuran-2-yl)methyl tetrahydrogen triphosphate formation per million cells at 10 uM after 6 hrs by LC-MS/MS analysis; assay type: cell-based; details: huh-7, 6 h; how it was run: as §4
[19] = Prodrug activation in human HuH7 cells infected with HCV genotype 1b assessed as ((2R,3R,4R,5S)-5-(4-aminopyrrolo[1,2-f][1,2,4]triazin-7-yl)-3,4-dihydroxy-4-methyltetrahydrofuran-2-yl)methyl tetrahydrogen triphosphate formation per million cells at 10 uM after 2 hrs by LC-MS/MS analysis; assay type: cell-based; details: huh-7, 2 h; how it was run: as §4
[20] = Hepatitis C virus, genotype 1b, Huh-7

CC(C)OC(=O)C1(NP(=O)(OC[C@H]2O[C@@H](c3cnc4c(N)ncnn34)[C@](C)(F)[C@@H]2O)Oc2ccccc2)CCC1 (stereo in doubt; 53)
permeability [1]: 9.3 ×10⁻⁶ cm/s | t1/2 [2]: 1.65 h | permeability [3]: 1.7 ×10⁻⁶ cm/s | Activity (Rattus norvegicus [4]): Dose-dependent effect | ERH (Liver): 76% | EC50 (Hepatitis C virus [5]): 3000 nM | Activity (Rattus norvegicus [6]): Non-Toxic | t1/2 (Plasma): 9.1 h | t1/2 [7]: 3.63 h | Activity (Rhesus monkey): Non-Toxic | EC50 (Hepatitis C virus [8]): 800 nM | ERH [9]: 90% | EC50 (Hepatitis C virus [10]): 440 nM

C[C@@]1(F)[C@H](O)[C@@H](COP(=O)(O)OP(=O)(O)OP(=O)(O)O)O[C@H]1c1cnc2c(N)ncnn12
IC50 [11]: > 200000 nM | Activity [12]: 0.04% | fold change (FC) [13]: 5.9 | IC50 [14]: > 200000 nM | IC50 [15]: > 200000 nM | EC50 (Hepatitis C virus [5]; [20]): > 89000 nM | IC50 (DNA polymerase beta): > 200000 nM | IC50 [16]: 150 nM

CCOC(=O)[C@H](C)N[P@@](=O)(O)OC[C@H]1O[C@@](C#N)(c2ccc3c(N)ncnn23)[C@](C)(O)[C@@H]1O
Drug metabolism [17]: 83 pmol | Activity (Huh-7): Non-Toxic | Drug metabolism [18]: 117 pmol | Drug metabolism [19]: 26 pmol | EC50 (Hepatitis C virus [5]; [20]): 1450 nM
